pIC50: −log10 of the molar value.
Key:
Vero = assay: Antiviral activity against herpes simplex virus type 1 (KOS strain) grown on human foreskin fibroblast cells determined by vedduction in plaque formation upon incubation at 37 degrees C with the compound dissolved in DMSO until plaque were formed; type: functional, cell-based
Outline: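 HSV-1 KOS, about 50 PFU per well, was adsorbed for 1 h at 37 °C. The inoculum was then replaced with drug dilutions from 200-fold DMSO stocks in DMEM containing 10% FBS and 0.8% carboxymethyl cellulose. Cultures were kept at 37 °C until plaques appeared. Plaques were counted microscopically or by crystal violet staining (0.1% in 20% ethanol). IC50 came from linear regression of % inhibition relative to the uninhibited control.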

[1] = target: T1, DNA polymerase alpha catalytic subunit (Homo sapiens, UniProt P09884); assay: Inhibition of human alpha DNA polymerase (95 uL) activity in a solution containg […] HEPES (pH 7.5) upon incubation for 12 minutes at 26 degrees C with the compound dissolved in DMSO
T1 sequence (P09884 whole entry): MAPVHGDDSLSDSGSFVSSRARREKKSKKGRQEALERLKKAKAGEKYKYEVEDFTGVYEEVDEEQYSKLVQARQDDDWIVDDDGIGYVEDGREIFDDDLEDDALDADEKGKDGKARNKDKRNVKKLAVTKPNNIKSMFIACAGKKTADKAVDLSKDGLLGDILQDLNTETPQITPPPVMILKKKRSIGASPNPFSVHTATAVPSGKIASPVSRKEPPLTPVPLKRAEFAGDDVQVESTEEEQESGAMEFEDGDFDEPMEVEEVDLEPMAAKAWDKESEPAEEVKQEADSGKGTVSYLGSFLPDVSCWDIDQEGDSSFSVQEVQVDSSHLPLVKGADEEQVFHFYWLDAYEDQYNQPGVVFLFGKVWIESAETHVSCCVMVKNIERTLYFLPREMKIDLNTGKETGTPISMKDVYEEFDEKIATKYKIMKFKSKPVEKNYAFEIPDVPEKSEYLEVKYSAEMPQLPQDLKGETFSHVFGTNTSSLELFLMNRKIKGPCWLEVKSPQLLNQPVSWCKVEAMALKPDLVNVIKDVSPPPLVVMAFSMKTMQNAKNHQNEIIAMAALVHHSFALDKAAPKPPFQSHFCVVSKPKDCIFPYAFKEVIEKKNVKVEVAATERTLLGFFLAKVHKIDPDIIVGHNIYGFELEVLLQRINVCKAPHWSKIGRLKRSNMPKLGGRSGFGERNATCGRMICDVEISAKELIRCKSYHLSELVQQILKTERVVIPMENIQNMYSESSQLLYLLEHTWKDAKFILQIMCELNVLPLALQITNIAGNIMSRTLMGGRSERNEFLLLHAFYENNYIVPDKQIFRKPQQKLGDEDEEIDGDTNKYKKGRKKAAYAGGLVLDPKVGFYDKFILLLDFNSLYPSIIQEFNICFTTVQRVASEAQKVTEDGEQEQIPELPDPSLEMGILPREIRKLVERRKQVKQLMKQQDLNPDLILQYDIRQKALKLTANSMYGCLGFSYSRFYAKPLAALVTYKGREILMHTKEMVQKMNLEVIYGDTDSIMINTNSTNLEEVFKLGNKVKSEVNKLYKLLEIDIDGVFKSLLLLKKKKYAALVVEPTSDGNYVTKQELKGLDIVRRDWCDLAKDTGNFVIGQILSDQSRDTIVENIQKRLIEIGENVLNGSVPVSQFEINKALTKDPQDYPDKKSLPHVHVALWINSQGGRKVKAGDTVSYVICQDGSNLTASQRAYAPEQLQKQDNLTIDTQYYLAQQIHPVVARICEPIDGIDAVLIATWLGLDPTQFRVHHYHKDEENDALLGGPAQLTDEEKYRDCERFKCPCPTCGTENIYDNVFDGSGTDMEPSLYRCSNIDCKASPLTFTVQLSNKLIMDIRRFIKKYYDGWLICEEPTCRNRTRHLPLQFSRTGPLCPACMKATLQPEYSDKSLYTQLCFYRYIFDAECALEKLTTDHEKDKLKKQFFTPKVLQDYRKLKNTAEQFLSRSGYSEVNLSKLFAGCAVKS

HFF [2] = assay: Antiviral activity against Varicella-Zoster virus (Webster strain) grown on human foreskin fibroblast cells determined by vedduction in plaque formation upon incubation at 37 degrees C with the compound dissolved in DMSO until plaque were formed; type: functional, cell-based
Outline: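 Monolayers of human foreskin fibroblasts were infected with about 50 PFU per well for 1 h at 37 °C. The inoculum was then replaced with DMEM containing 10% FBS, 0.8% carboxymethyl cellulose and diluted compound from 200-fold DMSO stocks. Plates were incubated at 37 °C until plaques formed. Plaques were counted microscopically or after 0.1% crystal violet staining. IC50 came from linear regression of % inhibition versus untreated controls.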

HFF [3] = assay: Antiviral activity against human cytomegalovirus (Davis strain) grown on human foreskin fibroblast cells determined by reduction in plaque formation upon incubation at 37 degrees C with the compound dissolved in DMSO; type: functional, cell-based
[4] = Toxicity on uninfected human foreskin fibroblast cells determined in microscopic evaluation and quantitative neutral red dye uptake assay; type: cell-based; settings: uninfected human foreskin fibroblast (HFF) cells
Outline: (§1)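 Uninfected cells were seeded as subconfluent monolayers and exposed to compound for 3 days. Viability was judged both by microscopic inspection and by quantitative neutral red dye uptake, giving CC50.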

[5] = Toxicity on uninfected African green monkey kidney cells determined in microscopic evaluation and quantitative neutral red dye uptake assay; type: cell-based; settings: chlorocebus sabaeus, uninfected African green monkey kidney (Vero) cells; outline: as §1

Row | Compound | pIC50 (Vero) | pIC50 [1] | pIC50 (HFF [2]) | pIC50 (HFF [3]) | CC50 [4] [µM] | CC50 [5] [µM]
1 | Cn1cc(C(=O)NCc2ccc(Cl)cc2)c(=O)c2cc(CN3CCOCC3)ccc21 | 5.46 | < 4.40 | 6.47 | 6.05 | > 100 | > 100
2 | O=C(NCc1ccc(Cl)cc1)c1cnc2ccc(CCCO)cc2c1O | 5.13 | < 4.40 | 6.77 | 6.00 | > 100 | > 100
3 | Cn1cc(C(=O)NCc2ccc(Cl)cc2)c(=O)c2cc(CN3CCOCC3)sc21 | 5.43 | < 4.40 | 6.11 | 6.10 | > 100 | > 100

From ChEMBL document CHEMBL1141075, “4-Oxo-4,7-dihydrothieno[2,3-b]pyridines as non-nucleoside inhibitors of human cytomegalovirus and related herpesvirus polymerases” (J Med Chem, 2005)
